Reference: ChEMBL document CHEMBL1129050, “Correlation of anti-HIV potency with lipophilicity in a series of cosalane analogs having normal alkenyl and phosphodiester chains as cholestane replacements” (J Med Chem, 1996)

Experiments:
CEM-SS [1] = experiment: Effective concentration against HIV-1RF induced cytopathicity in CEM-SS cells; assay type: functional, cell-based; settings: Homo sapiens
Procedure, shortened: (§1)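 CEM-SS cells (5000/well) infected with thawed HIV-1 RF stock at MOI 0.01 in the presence of serially diluted compound (as ammonium salts); 37 °C, 5% CO₂, 6 days. Supernatant assayed for RT activity, p24 and/or infectious virus; cell protection from cytopathic effect read by XTT. EC₅₀ averaged from at least two determinations; compounds tested up to […].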

CEM-SS [2] = experiment: Cytotoxic concentration against mock-infected CEM-SS cells; assay type: functional, cell-based; settings: Homo sapiens
Procedure, shortened: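 Uninfected (mock-infected) CEM-SS cells, exponentially growing, seeded at 5000 cells/well with serially diluted compound (tested as ammonium salts) in complete medium; 37 °C, 5% CO₂, 6 days. Growth/viability by XTT assay; IC₅₀ = 50% cytotoxic concentration, averaged from at least two determinations.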

CEM-SS [3] = experiment: Effective concentration against HIV-1RF induced cytopathicity in CEM-SS cells; No antiviral uM; assay type: functional, cell-based, Homo sapiens; procedure, shortened: as §1
CEM-SS [4] = experiment: Effective concentration against HIV-1RF induced cytopathicity in CEM-SS cells; No antiviral activity was observed at concentrations uM; assay type: functional, cell-based, Homo sapiens; procedure, shortened: as §1

SMILES | EC50 (CEM-SS [1]) | EC50 (CEM-SS [3]) | EC50 (CEM-SS [4]) | IC50 (CEM-SS [2])
CCCCCCCCCCCCCCCCCCOP(=O)(O)OCCC=C(c1cc(Cl)c(O)c(C(=O)O)c1)c1cc(Cl)c(O)c(C(=O)O)c1 |  | Not Active |  | 74 µM
O=C(O)c1cc(C(=CCC23CC4CC(CC(C4)C2)C3)c2cc(Cl)c(O)c(C(=O)O)c2)cc(Cl)c1O |  | Not Active |  | 105 µM
CC(C)CCCC(C)[C@H]1CC[C@H]2[C@@H]3CCC4C[C@@H](CCC=C(c5cc(Cl)c(O)c(C(=O)O)c5)c5cc(Cl)c(O)c(C(=O)O)c5)CC[C@]4(C)[C@H]3CC[C@]12C (some centres undefined) | 3 µM |  |  | > 300 µM
CCCCCCCCCCCCCCCCCCCCCCCCCCCCCC=C(c1cc(Cl)c(O)c(C(=O)O)c1)c1cc(Cl)c(O)c(C(=O)O)c1 | 13.1 µM |  |  | > 220 µM
O=C(O)c1cc(Cc2cc(Cl)c(O)c(C(=O)O)c2)cc(Cl)c1O | 329 µM |  |  | > 364 µM

Second part, led by results:

EC50 (CEM-SS [1]) | EC50 (CEM-SS [3]) | EC50 (CEM-SS [4]) | SMILES | IC50 (CEM-SS [2])
51.8 µM |  |  | CCCCC/C=C\C/C=C\CCCCCCCCOP(=O)(O)OCCC=C(c1cc(Cl)c(O)c(C(=O)O)c1)c1cc(Cl)c(O)c(C(=O)O)c1 | 86 µM
49 µM |  |  | CCCCCCCC/C=C\CCCCCCCCOP(=O)(O)OCCC=C(c1cc(Cl)c(O)c(C(=O)O)c1)c1cc(Cl)c(O)c(C(=O)O)c1 | 61.3 µM
 | Not Active |  | CCCCCCCCCCCCCCOP(=O)(O)OCCC=C(c1cc(Cl)c(O)c(C(=O)O)c1)c1cc(Cl)c(O)c(C(=O)O)c1 | 101 µM
 |  | Not Active | CCCCCC=C(c1cc(Cl)c(O)c(C(=O)O)c1)c1cc(Cl)c(O)c(C(=O)O)c1 | > 95 µM
19.8 µM |  |  | CCCCCCCCCCCCCCCC=C(c1cc(Cl)c(O)c(C(=O)O)c1)c1cc(Cl)c(O)c(C(=O)O)c1 | > 35 µM
43.2 µM |  |  | CCCCCCCCCC=C(c1cc(Cl)c(O)c(C(=O)O)c1)c1cc(Cl)c(O)c(C(=O)O)c1 | > 49 µM
 | Not Active |  | CCCCCCCCCCCCCCCCOP(=O)(O)OCCC=C(c1cc(Cl)c(O)c(C(=O)O)c1)c1cc(Cl)c(O)c(C(=O)O)c1 | 84 µM
